Source: PubChem (Broad Institute)
Wnt bcat act: activates Wnt/beta-catenin signaling in a reporter cell assay | activator, plate reader | activation, % at 9.35 µM | actives 1.2% (n = 300,000); in the data active means activation above about 30%, passing the limit was not always enough; inconclusive means no clear call, values can overlap the other calls;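 further: 0% = neutral control wells and 100% = positive control wells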
esBAF inh: SWI/SNF esBAF complex inhibition; mouse ES cells, Bmi1-luciferase knock-in reporter, 24 h; 100% = twice the neutral-well signal; reporter increase, % at 12.5 µM; actives 2% (n = 350,000); in the data active means activation above about 40%; inconclusive means no clear call, values can overlap the other calls;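 further: 0% = median of the plate's neutral control wells and 100% = double that signal; a rise in the Bmi1 reporter signal indicates esBAF inhibition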
MITF act: increases MITF-driven TRPM1 promoter luciferase signal; SK-MEL-5 TRPM1-promoter luciferase, 24 h; % of positive control, neutral wells = 0; activation, % at 12.5 µM; actives 0.75% (n = 300,000);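 active means mean activation of at least 80% with every replicate also reaching 80%; inconclusive means mean reaches 80% but some replicate falls short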;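 further: 0% = neutral control wells and 100% = parthenolide positive control wells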
HIV Env fusion: blocks HIV Env-driven cell-cell fusion. HeLa-JRFL Env/CEM21 cell fusion, luciferase. inhibition, % at 12.3 µM. actives 1.1% (n = 360,000). AID 651610;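 active means mean replicate inhibition score of at least 50 and every replicate individually at or above 50; inconclusive means only one of the two criteria met; inactive means mean below 50 and not all replicates reaching 50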;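 further: 0% = plate neutral controls and 100% = maraviroc near 300 nM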
Cneo AK release: causes C. neoformans cell lysis; adenylate kinase release luminescence, 4 h; normalised: neutral wells 0, clomiphene wells 100; actives 0.2% (n = 360,000); lysis activity, % at 15 µM;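 active means mean lysis activity across replicates of at least 80%, whatever share of replicates individually reach that level; inactive means mean lysis activity below 80%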
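Material – Cryptococcus neoformans yeast cells · Quantity – 5 × 10^6 yeast cells/mL · Buffer or medium – YPD medium · Compound – single dose · Timing – 4 h static compound exposure, 37 °C, read 1 h post-reagent · Signal – adenylate kinase release luminescence · Read-out basis – lysis from increased AK signal · Benchmarks – Clomiphene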
ERAP1 HTS inh: inhibitors of human ERAP1 aminopeptidase | recombinant ERAP1, Leu-AMC fluorescence, 60 min | actives 0.15% (n = 340,000) | inhibition, % at 10.7 µM | AID 652197;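 active means mean replicate inhibition of at least 30%, or all replicates individually reaching that 30% level; inactive means mean below 30% and not every replicate reaching it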;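 further: 0% = neutral control wells and 100% = L-leucinethiol positive control wells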
Target sequence (Q9NZ08 whole entry, looked up): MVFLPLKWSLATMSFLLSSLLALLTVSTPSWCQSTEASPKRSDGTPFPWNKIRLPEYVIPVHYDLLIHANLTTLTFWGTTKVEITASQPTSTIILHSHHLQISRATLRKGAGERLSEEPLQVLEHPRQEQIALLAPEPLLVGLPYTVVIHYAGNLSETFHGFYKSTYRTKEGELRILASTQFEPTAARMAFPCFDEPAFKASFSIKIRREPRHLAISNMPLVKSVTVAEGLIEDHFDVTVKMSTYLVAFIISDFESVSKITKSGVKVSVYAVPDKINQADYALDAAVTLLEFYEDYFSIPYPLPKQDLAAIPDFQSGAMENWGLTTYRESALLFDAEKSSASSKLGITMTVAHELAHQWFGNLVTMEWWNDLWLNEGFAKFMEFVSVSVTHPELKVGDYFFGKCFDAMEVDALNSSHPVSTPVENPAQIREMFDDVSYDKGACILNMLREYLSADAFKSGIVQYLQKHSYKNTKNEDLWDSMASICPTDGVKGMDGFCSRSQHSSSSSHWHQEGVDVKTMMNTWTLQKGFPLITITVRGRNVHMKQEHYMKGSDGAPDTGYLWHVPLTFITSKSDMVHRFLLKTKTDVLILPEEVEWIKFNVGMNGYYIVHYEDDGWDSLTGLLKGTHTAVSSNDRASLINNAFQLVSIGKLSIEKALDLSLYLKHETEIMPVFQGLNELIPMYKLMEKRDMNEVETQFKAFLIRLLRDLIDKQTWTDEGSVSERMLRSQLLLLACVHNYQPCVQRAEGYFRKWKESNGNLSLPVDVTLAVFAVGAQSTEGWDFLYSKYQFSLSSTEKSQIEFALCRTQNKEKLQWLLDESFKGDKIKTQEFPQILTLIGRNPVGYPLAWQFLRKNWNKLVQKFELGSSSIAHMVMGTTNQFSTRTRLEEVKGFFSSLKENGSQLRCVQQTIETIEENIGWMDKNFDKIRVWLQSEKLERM
* marks the source's active call; other numbers are inactive results; ? = inconclusive; · = no result shown; [ ] = remark or other dose. The list is not random: actives were taken first. Their share in the collection is about 3.5%.

SMILES	Wnt bcat act	esBAF inh	MITF act	HIV Env fusion	Cneo AK release	ERAP1 HTS inh
CN(C)c1ccc(N=c2sc3ccccc3n2C)cc1	51*	82*	51	4	-2	·
CCc1nnc(NC(=O)C=C(C)C)s1	·	26	46	·	1	·
CSc1nc2c(cnn2-c2ccccc2)c(=O)n1N	·	48*	59	-6	·	7
COc1ccc(C(=O)c2c3ccccc3[n+]([O-])n2CCC(N)=O)cc1	3	47*	3	-14	0	3
COc1ccc(C(=O)c2coc3ccc(O)cc23)cc1	2	-7	73	-97	-3	1
O=C(/C=C/c1ccc2c(c1)OCO2)c1ccc[nH]1	42*	·	53	-180	·	·
CC1CCc2nc(NC(=O)Cc3cccs3)sc2C1 (stereo unspecified)	-3	58*	126*	·	-3	·
O=C(OCC(=O)N1CCCC1)c1c(Cl)cccc1Cl	-2	28	3	3	2	-1
O=C(Nc1ccc(F)cc1)C1CCCN1S(=O)(=O)c1ccc(Br)cc1 (stereo unspecified)	-4	1	0	81*	-1	0
COc1ccccc1-c1coc2cc(O)cc(O)c2c1=O	·	46*	31	·	1	·
COc1ccc(CNc2ncccc2[N+](=O)[O-])cc1	8	54*	41	-10	0	1
CCN1C(=O)/C(=C/N(C)c2ccccc2)OC1=S	6	39	46	·	-2	5
CN1CCn2cnc(C(=O)N3CCN(c4ccccc4)CC3)c2C1=O	-2	3	·	3	-1	2
Cc1ccc(C2Nc3ccccc3-c3nc4ccccc4n32)o1 (stereo unspecified)	·	68*	43	·	-3	3
COc1ccccc1-c1ccc2c(c1)[C@H]1[C@H](CCN1C(=O)C1CCOCC1)[C@@H](CO)N2	·	-3	·	·	-4	2
CC(=O)c1c(C)[nH]c(C(=O)OCc2cccc(C)c2)c1C	8	54*	15	16	0	2
C[C@@H]1CN([C@H](C)CO)C(=O)c2cc(NC(=O)c3ccncc3)ccc2O[C@H]1CN(C)C(=O)Nc1ccccc1	·	-4	·	·	-2	2
CCCC(=O)N(C)c1nnc(-c2ccc(OC)cc2)s1	34*	36	57	-77	-4	·
C[C@H](CO)N1C[C@H](C)[C@H](CN(C)C(=O)Nc2cccc3ccccc23)Oc2ccc(NC(=O)Nc3ccc(C(F)(F)F)cc3)cc2C1=O	·	0	·	56*[16.7 µM]	0	·
Cc1ccc(S(=O)(=O)N(C)C[C@H]2OCCCC[C@H](C)Oc3ccc(N(C)C)cc3C(=O)N([C@@H](C)CO)C[C@@H]2C)cc1	·	6	·	-16[16.7 µM]	3	-6
C[C@H](CO)N1C[C@H](C)[C@H](CN(C)Cc2ccc(C(=O)Nc3ccccc3N)cc2)OCCCC[C@H](C)Oc2ccc(NC(=O)C3CCCCC3)cc2C1=O	·	·	·	·	·	1
COc1ccc(NC(=O)N(C)C[C@H]2Oc3ncc(-c4ccc(C#N)cc4)cc3C(=O)N([C@H](C)CO)C[C@H]2C)cc1	·	1	·	-14[16.7 µM]	3	3
C[C@@H]1CN([C@@H](C)CO)C(=O)c2cc(NS(=O)(=O)c3ccccc3)ccc2O[C@H]1CN(C)C(=O)NC1CCCCC1	·	1	·	·	112*	-1
COc1cccc(NC(=O)CN(C)C(=O)c2sc3cc(Cl)ccc3c2Cl)c1	-1	-5	2	-10	0	4
CNC[C@@H]1Oc2ncc(-c3ccc(C)cc3)cc2C(=O)N([C@H](C)CO)C[C@H]1C	·	·	·	·	·	2
SMILES	Wnt bcat act	esBAF inh	MITF act	HIV Env fusion	Cneo AK release	ERAP1 HTS inh
COc1ccc2cc(C3CC=C(CO)CN3S(=O)(=O)c3ccccc3[N+](=O)[O-])n(C(=O)OC(C)(C)C)c2c1 (stereo unspecified)	-8	·	·	65*	·	-2
Cc1ccsc1/C=N/Nc1nc2ccccc2[nH]1	115*	·	48	-116	-2	-14
C[C@@H]1CN([C@@H](C)CO)C(=O)Cc2cc(NS(=O)(=O)c3cccs3)ccc2O[C@@H]1CN(C)C(=O)Nc1ccc(F)cc1	·	-2	·	7[16.7 µM]	1	-1
C[C@@H]1CCCCO[C@@H](CN(C)C(=O)Nc2ccc(C(F)(F)F)cc2)[C@@H](C)CN([C@H](C)CO)C(=O)c2cc(NC(=O)Nc3ccc(F)cc3)ccc2O1	·	·	·	·	·	-1
O=C(NC1CCCC1)C(c1ccncc1)N(C(=O)c1csnn1)c1ccc(F)cc1 (stereo unspecified)	0	2	8	6	0	-2
CN(C)c1ccc(C=c2c3cc(O)ccc3n3c2cc(-c2ccccc2)[n+]3C)cc1	-5	·	-90	64*	·	56*
CO[C@H]1CN(C)C(=O)c2ccc(NC(=O)C3CC3)cc2OC[C@H](C)N(Cc2cccc(F)c2)C[C@@H]1C	·	·	·	·	·	1
CC(C)CC#Cc1cnc2c(c1)C(=O)N([C@H](C)CO)C[C@@H](C)[C@H](CN(C)Cc1ccccc1F)O2	·	0	·	32[16.7 µM]	0	2
C[C@@H]1CN([C@@H](C)CO)C(=O)c2cc(NC(=O)Cc3cn(C)c4ccccc34)ccc2O[C@@H]1CN(C)Cc1ccc(-c2ccccc2)cc1	·	-6	·	4[16.7 µM]	·	1
O=C(NC1=NCCS1)c1ccc(-c2ccc(Cl)cc2)o1	·	·	71	-175	-4	4
COc1ccc(NC(=O)c2cccnc2SC)cc1OC	35*	1	15	-4	0	-4
Cn1ccc(-c2ccccc2)n1	-3	12	17	-6	-2	·
COc1ccc2cc3c(N)nn(C(=O)Cc4c[nH]c5ccccc45)c3nc2c1	-12	·	-54	90*	·	-2
O=C(C[C@H]1CC[C@@H](NS(=O)(=O)c2ccc(F)cc2)[C@@H](CO)O1)NCc1ccncn1	·	-7	·	-18[16.7 µM]	-5	2
Cc1noc(C)c1S(=O)(=O)N(C)C[C@H]1OCCCC[C@H](C)Oc2ccc(NC(=O)Nc3ccc4c(c3)OCO4)cc2C(=O)N([C@@H](C)CO)C[C@@H]1C	·	-3	·	60*[16.7 µM]	10	·
Cc1ccc(C(=O)NC(=S)Nc2cccc3nsnc23)cc1	·	63*	9	·	1	·
COc1cccc(C(=O)NCCn2ccc3ccccc32)c1	24	71*	·	-111	-1	4
O=C(Nc1ccccc1)c1ccc(S(=O)(=O)N2CCC(C(=O)O)CC2)cc1	1	-3	5	15	1	-3
CCc1ccc2[nH]c(=O)c(C(c3nnnn3Cc3ccc(OC)cc3)N3CCOCC3)cc2c1 (stereo unspecified)	·	1	6	78*	0	·
Cc1ccc(S(=O)(=O)Nc2ccc3c(c2)C(=O)N([C@H](C)CO)C[C@H](C)[C@H](CN(C)S(=O)(=O)c2c(C)noc2C)OCCCC[C@H](C)O3)cc1	·	-4	·	37[16.7 µM]	4	-1
COc1ccc(C(=O)NCc2ccc(-c3nc4ccccc4s3)cc2)cc1	·	69*	74	·	0	·
CO[C@@H](CN(C)Cc1cc(F)ccc1F)[C@H](C)CN([C@H](C)CO)S(=O)(=O)c1ccc(F)cc1	·	-3	·	13[16.7 µM]	2	-4
C[C@@H]1CN([C@H](C)CO)S(=O)(=O)c2ccc(C3=CCCCC3)cc2O[C@@H]1CN(C)Cc1cncnc1	·	-9	·	8[16.7 µM]	0	3
CSc1ccc(/C=N/NC(=O)c2ccc(C)c(C)c2)cc1	0	·	21	-94	0	·
O=C(N/N=C\c1ccc([N+](=O)[O-])s1)c1cncc(Br)c1	-4	·	-77	104*	1	0
Cc1ccc(C(=O)CSc2nnc(-c3ccco3)n2Cc2ccccc2)cc1	0	28	70	-62	3	·
